One block for each compound: values may come before it.
Legend:
[1] = Activity against [Ca2+]-ATPase in rabbit white skeletal muscle sarcoplasmic reticulum vesicles
Oryctolagus cuniculus [2] = organism: Oryctolagus cuniculus; experiment: Inhibition of the [Ca2+]-ATPase by coincubation of the enzyme with the Thapsigargin (activity=56.5) along with the compound at 5000 nM concentration; set-up: scale not given: the % may be the effect or the level left
Oryctolagus cuniculus [3] = organism: Oryctolagus cuniculus; experiment: Inhibition of the [Ca2+]-ATPase by the compound (100 nM) was determined by the decrease in rate of formation of inorganic phosphate compared to control; set-up: scale not given: the % may be the effect or the level left
Summary of the method: (§1)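 Leaky SR vesicles (5 μg/mL protein) from New Zealand white rabbit hind-leg muscle in pH 7.0 buffer: KCl 120 mM, MOPS 25 mM, EGTA 0.5 mM, CaCl2 0.44 mM, MgCl2 2 mM, A23187 1 μM. Compound added in DMSO (<1%), 5 min preincubation at 30 °C, then ATP 1 mM final. Pi read by malachite green at ≥8 time points; rate from slope.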

Oryctolagus cuniculus [4] = organism: Oryctolagus cuniculus; experiment: Inhibition of the [Ca2+]-ATPase by the compound (500 nM) was determined by the decrease in rate of formation of inorganic phosphate compared to control; set-up: scale not given: the % may be the effect or the level left
Summary of the method: as §1

Oryctolagus cuniculus [5] = organism: Oryctolagus cuniculus; experiment: Inhibition of the [Ca2+]-ATPase by the compound (5000 nM) was determined by the decrease in rate of formation of inorganic phosphate compared to control; set-up: scale not given: the % may be the effect or the level left
Summary of the method: as §1

Oryctolagus cuniculus [6] = organism: Oryctolagus cuniculus; experiment: Inhibition of the [Ca2+]-ATPase by coincubation of the enzyme with the Thapsigargin (activity=56.5) along with the compound at 100 nM concentration; set-up: scale not given: the % may be the effect or the level left
Oryctolagus cuniculus [7] = organism: Oryctolagus cuniculus; experiment: Inhibition of the [Ca2+]-ATPase by coincubation of the enzyme with the Thapsigargin (activity=56.5) along with the compound at 500 nM concentration; set-up: scale not given: the % may be the effect or the level left
[8] = Activity against [Ca2+]-ATPase in rabbit white muscle sarcoplasmic reticulum vesicles
Oryctolagus cuniculus [9] = organism: Oryctolagus cuniculus; experiment: Inhibition of the [Ca2+]-ATPase by coincubation of the enzyme with the Thapsigargin (activity=49.4) along with the compound at 1 nM concentration; set-up: scale not given: the % may be the effect or the level left
Oryctolagus cuniculus [10] = organism: Oryctolagus cuniculus; experiment: Inhibition of the [Ca2+]-ATPase by coincubation of the enzyme with the Thapsigargin (activity=49.4) along with the compound at 30 nM concentration; set-up: scale not given: the % may be the effect or the level left
Oryctolagus cuniculus [11] = organism: Oryctolagus cuniculus; experiment: Inhibition of the [Ca2+]-ATPase by coincubation of the enzyme with the Thapsigargin (activity=49.4) along with the compound at 200 nM concentration; set-up: scale not given: the % may be the effect or the level left
Oryctolagus cuniculus [12] = organism: Oryctolagus cuniculus; experiment: Inhibition of the [Ca2+]-ATPase by the compound (200 nM) was determined by the decrease in rate of formation of inorganic phosphate compared to control; set-up: scale not given: the % may be the effect or the level left
Summary of the method: as §1

Oryctolagus cuniculus [13] = organism: Oryctolagus cuniculus; experiment: Inhibition of the [Ca2+]-ATPase by the compound (1 nM) was determined by the decrease in rate of formation of inorganic phosphate compared to control; set-up: scale not given: the % may be the effect or the level left
Summary of the method: as §1

Oryctolagus cuniculus [14] = organism: Oryctolagus cuniculus; experiment: Inhibition of the [Ca2+]-ATPase by the compound (30 nM) was determined by the decrease in rate of formation of inorganic phosphate compared to control; set-up: scale not given: the % may be the effect or the level left
Summary of the method: as §1

Oryctolagus cuniculus [15] = organism: Oryctolagus cuniculus; experiment: Inhibition of the [Ca2+]-ATPase by the compound (20 nM) was determined by the decrease in rate of formation of inorganic phosphate compared to control; set-up: scale not given: the % may be the effect or the level left
Summary of the method: as §1

Oryctolagus cuniculus [16] = organism: Oryctolagus cuniculus; experiment: Inhibition of the [Ca2+] - ATPase by coincubation of the enzyme with the Thapsigargin (activity=53.9) along with the compound at 1 nM concentration; set-up: scale not given: the % may be the effect or the level left
Oryctolagus cuniculus [17] = organism: Oryctolagus cuniculus; experiment: Inhibition of the [Ca2+]-ATPase by coincubation of the enzyme with the Thapsigargin (activity=53.9) along with the compound at 20 nM concentration; set-up: scale not given: the % may be the effect or the level left
Oryctolagus cuniculus [18] = organism: Oryctolagus cuniculus; experiment: Inhibition of the [Ca2+]-ATPase by coincubation of the enzyme with the Thapsigargin (activity=53.9) along with the compound at 100 nM concentration; set-up: scale not given: the % may be the effect or the level left
Oryctolagus cuniculus [19] = organism: Oryctolagus cuniculus; experiment: Inhibition of the [Ca2+]-ATPase by coincubation of the enzyme with the Thapsigargin (activity=53.3) along with the compound at 1 nM concentration; set-up: scale not given: the % may be the effect or the level left
Oryctolagus cuniculus [20] = organism: Oryctolagus cuniculus; experiment: Inhibition of the [Ca2+]-ATPase by coincubation of the enzyme with the Thapsigargin (activity=53.3) along with the compound at 100 nM concentration; set-up: scale not given: the % may be the effect or the level left
Oryctolagus cuniculus [21] = organism: Oryctolagus cuniculus; experiment: Inhibition of the [Ca2+]-ATPase by coincubation of the enzyme with the Thapsigargin (activity=53.3) along with the compound at 20 nM concentration; set-up: scale not given: the % may be the effect or the level left
Oryctolagus cuniculus [22] = organism: Oryctolagus cuniculus; experiment: Inhibition of the [Ca2+]-ATPase by the compound (50000 nM) was determined by the decrease in rate of formation of inorganic phosphate compared to control; set-up: scale not given: the % may be the effect or the level left
Summary of the method: as §1

Oryctolagus cuniculus [23] = organism: Oryctolagus cuniculus; experiment: Inhibition of the [Ca2+]-ATPase by coincubation of the enzyme with the Thapsigargin (activity=56.7) along with the compound at 50000 nM concentration; set-up: scale not given: the % may be the effect or the level left
Oryctolagus cuniculus [24] = organism: Oryctolagus cuniculus; experiment: Inhibition of the [Ca2+]-ATPase by coincubation of the enzyme with the Thapsigargin (activity=56.7) along with the compound at 1000 nM concentration; set-up: scale not given: the % may be the effect or the level left
Oryctolagus cuniculus [25] = organism: Oryctolagus cuniculus; experiment: Inhibition of the [Ca2+]-ATPase by the compound (1000 nM) was determined by the decrease in rate of formation of inorganic phosphate compared to control; set-up: scale not given: the % may be the effect or the level left
Summary of the method: as §1

Oryctolagus cuniculus [26] = organism: Oryctolagus cuniculus; experiment: Inhibition of the [Ca2+]-ATPase by the compound (10000 nM) was determined by the decrease in rate of formation of inorganic phosphate compared to control; set-up: scale not given: the % may be the effect or the level left
Summary of the method: as §1

Oryctolagus cuniculus [27] = organism: Oryctolagus cuniculus; experiment: Inhibition of the [Ca2+]-ATPase by coincubation of the enzyme with the Thapsigargin (activity=56.7) along with the compound at 10000 nM concentration; set-up: scale not given: the % may be the effect or the level left

IC50 [1]: 15.6 nM
Structure (SMILES): C/C=C(/C)C(=O)O[C@H]1C(C)=C2[C@H]([C@@H]1OC(=O)CCCCC)[C@@](C)(OC(C)=O)C[C@H](OC(=O)CCC)[C@@]1(O)[C@H]2O[C@@H](O)[C@@]1(C)O.C/C=C(/C)C(=O)O[C@H]1C(C)=C2[C@H]([C@@H]1OC(=O)CCCCC)[C@@](C)(OC(C)=O)C[C@H](OC(=O)CCC)[C@@]1(O)[C@H]2O[C@H](O)[C@@]1(C)O

Control (Oryctolagus cuniculus [2]): 24%
Control (Oryctolagus cuniculus [3]): 97%
Control (Oryctolagus cuniculus [4]): 87%
Control (Oryctolagus cuniculus [5]): 53.7%
Control (Oryctolagus cuniculus [6]): 52.3%
Control (Oryctolagus cuniculus [7]): 49%
IC50 [8]: 5590 nM
Structure (SMILES): C/C=C(/C)C(=O)O[C@H]1C(C)=C2[C@H]([C@@H]1OC(=O)CCCCC)[C@@](C)(O)C[C@H](OC(=O)CCC)[C@@]1(O)[C@H]2O[C@H]2OC(C)(C)O[C@]21C

IC50 [1]: 11.2 nM
Structure (SMILES): C/C=C(/C)C(=O)O[C@H]1C(C)=C2[C@H]([C@@H]1OC(=O)CCCCC)[C@@](C)(OC(C)=O)C[C@H](OC(=O)CCC)[C@@]1(O)[C@H]2O[C@H](OCC)[C@@]1(C)O

Control (Oryctolagus cuniculus [9]): 51.1%
Control (Oryctolagus cuniculus [10]): 34.6%
Control (Oryctolagus cuniculus [11]): 16.2%
Control (Oryctolagus cuniculus [12]): 21.9%
Control (Oryctolagus cuniculus [13]): 98.4%
Control (Oryctolagus cuniculus [14]): 68.9%
IC50 [1]: 120 nM
Structure (SMILES): C/C=C(/C)C(=O)O[C@H]1C(C)=C2[C@H]([C@@H]1OC(=O)CCCCCCC)[C@@](C)(O)C[C@H](OC(=O)CCCCCCC)[C@@]1(O)[C@H]2OC(O)[C@@]1(C)O (some centres not stated)

IC50 [1]: 51.7 nM
Structure (SMILES): C/C=C(/C)C(=O)O[C@H]1C(C)=C2[C@H]([C@@H]1OC(=O)CCCCC)[C@@](C)(OC(C)=O)C[C@H](OC(=O)CCC)[C@@]1(O)[C@H]2O[C@H]2O[C@]21C

Structure (SMILES): C/C=C(/C)C(=O)O[C@H]1C(C)=C2[C@H]([C@@H]1OC(=O)CCCCCCC)[C@@](C)(OC(C)=O)C[C@H](OC(=O)CCC)[C@@]1(O)[C@H]2OC(=O)[C@@]1(C)O [THAPSIGARGIN]
IC50 [1]: 9.6 nM

IC50 [1]: 18.4 nM
Structure (SMILES): C/C=C(/C)C(=O)O[C@H]1C(C)=C2[C@H]([C@@H]1OC(=O)CCCCC)[C@@](C)(OC(C)=O)C[C@H](OC(=O)CCC)[C@@]1(O)[C@H]2O[C@@H](OC(C)=O)[C@@]1(C)O

Control (Oryctolagus cuniculus [15]): 81.2%
Control (Oryctolagus cuniculus [3]): 66.6%
Control (Oryctolagus cuniculus [16]): 55.7%
Control (Oryctolagus cuniculus [13]): 100%
Control (Oryctolagus cuniculus [17]): 49.3%
Control (Oryctolagus cuniculus [18]): 34.7%
IC50 [1]: 157 nM
Structure (SMILES): C/C=C(/C)C(=O)O[C@H]1C(C)=C2[C@H]([C@@H]1OC(=O)CCCCC)[C@@](C)(OC(C)=O)C[C@H](OC(=O)CCC)[C@@]1(O)[C@H]2O[C@H]2OC(C)(C)O[C@]21C

Control (Oryctolagus cuniculus [19]): 52.5%
Control (Oryctolagus cuniculus [20]): 36.8%
Control (Oryctolagus cuniculus [15]): 98.4%
Control (Oryctolagus cuniculus [3]): 78.6%
Control (Oryctolagus cuniculus [13]): 101%
Control (Oryctolagus cuniculus [21]): 41.6%
IC50 [1]: 388 nM
Structure (SMILES): C/C=C(/C)C(=O)O[C@H]1C(C)=C2[C@H]([C@@H]1OC(=O)CCCCC)[C@@](C)(OC(C)=O)C[C@H](OC(=O)CCC)[C@@]1(O)[C@H]2O[C@H]2O[C@@H](OCC)O[C@]21C

Structure (SMILES): C/C=C(/C)C(=O)O[C@H]1C(C)=C2[C@H]([C@@H]1OC(=O)CCCCC)[C@@](C)(OC(C)=O)C[C@H](OC(=O)CCC)[C@@]1(O)[C@H]2OC(=O)[C@@]1(C)O
IC50 [1]: 9.8 nM

IC50 [1]: 24.1 nM
Structure (SMILES): C/C=C(/C)C(=O)O[C@H]1C(C)=C2[C@H]([C@@H]1OC(=O)CCCCC)[C@@](C)(OC(C)=O)C[C@H](OC(=O)CCC)[C@@]1(O)[C@H]2O[C@H]2O[C@H](OCC)O[C@]21C

Control (Oryctolagus cuniculus [22]): 50.9%
Control (Oryctolagus cuniculus [23]): 25.1%
Control (Oryctolagus cuniculus [24]): 53.8%
Control (Oryctolagus cuniculus [25]): 98.6%
Control (Oryctolagus cuniculus [26]): 82.6%
Control (Oryctolagus cuniculus [27]): 43.5%
IC50 [8]: 60600 nM
Structure (SMILES): C/C=C(/C)C(=O)O[C@H]1C(C)=C2[C@H]([C@@H]1O)[C@@](C)(O)C[C@H](OC(=O)CCC)[C@@]1(O)[C@H]2O[C@H]2OC(C)(C)O[C@]21C

Source: ChEMBL document CHEMBL1128581, “Structure-activity relationships of analogues of thapsigargin modified at O-11 and O-12” (J Med Chem, 1995)
